Test results: ChEMBL document CHEMBL1151459, “Bile and unsaturated fatty acids inhibit the binding of cholera toxin and Escherichia coli heat-labile enterotoxin to GM1 receptor” (Antimicrob Agents Chemother, 2008)
Activity calls are given as the source filed them. The rule behind the calls is not given here.

Tests used:
[1] = Binding affinity to Vibrio cholerae cholera toxin assessed as inhibition of cholera toxin binding to ganglioside GM1 receptor treated 15 mins before receptor addition by ELISA
[2] = Binding affinity to Vibrio cholerae cholera toxin assessed as quenching of intrinsic fluorescence by two-state binding model assay
Escherichia coli = experiment: Binding affinity to enterotoxigenic Escherichia coli 12566 heat-labile enterotoxin assessed as inhibition of heat-labile enterotoxin binding to ganglioside GM1 receptor
Method in brief: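 A clarified sonicated PBS lysate of E. coli 12566 containing LT (90 μl) was incubated with or without ligand in 100 μl for 15 min at room temperature. Samples were serially diluted onto immobilized GM1 and detected by ELISA with polyclonal rabbit anti-CT serum as primary antibody.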

Vibrio cholerae [3] = experiment: Binding affinity to Vibrio cholerae cholera toxin assessed as inhibition of cholera toxin binding to ganglioside GM1 receptor relative to ganglioside GM1 receptor antagonist […]
Oryctolagus cuniculus [4] = species on record: Oryctolagus cuniculus; experiment: Inhibition of intestinal fluid accumulation in rabbit ligated ileal loop model at 3.3 mM injected in presence of cholera toxin after 16 hrs; assay type: functional; settings: Ileum
Vibrio cholerae [5] = experiment: Blockade of anti-CT antibody binding site of Vibrio cholerae cholera toxin preincubated for 15 mins before addition of anti-CT immunoglobulin G by immunoprecipitation-based SDS-PAGE
Vibrio cholerae [6] = experiment: Binding affinity to Vibrio cholerae cholera toxin assessed as apparent isoelectric point at 100 mM by isoelectric focusing analysis (isoelectric point Rvb=6.8)
Oryctolagus cuniculus [7] = species on record: Oryctolagus cuniculus; experiment: Inhibition of intestinal fluid accumulation in rabbit ligated ileal loop model at 21 mM injected in presence of heat labile enterotoxin after 16 hrs; assay type: functional; settings: Ileum
Method in brief: (§1)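 Rabbits were starved overnight with free access to water, then anesthetized. The ileum was tied into consecutive 7-cm loops proximal to the mesoappendix. LT-containing cell lysate (750 μl) was injected alone or with sodium linolate. After 16 h the fluid in each loop was collected and expressed as ml per cm loop length. Results are means ± SD of three independent experiments.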

Vibrio cholerae [8] = experiment: Binding affinity to Vibrio cholerae cholera toxin assessed as decrease in fluorescence intensity by fluorescence emission spectroscopy
Oryctolagus cuniculus [9] = species on record: Oryctolagus cuniculus; experiment: Inhibition of intestinal fluid accumulation in rabbit ligated ileal loop model injected in presence of cholera toxin after 16 hrs; assay type: functional; settings: Ileum
[10] = Inhibition of intestinal fluid accumulation in rabbit ligated ileal loop model assessed as fluid level at 1.65 mM injected in presence of cholera toxin after 16 hrs (RVb=1.6 +/- 0.2 ml/cm); assay type: functional, Oryctolagus cuniculus, Ileum
[11] = Inhibition of intestinal fluid accumulation in rabbit ligated ileal loop model assessed as fluid level at 10.5 mM injected in presence of heat labile enterotoxin after 16 hrs (RVb=5.5 +/- 1 ml); assay type: functional, Oryctolagus cuniculus, Ileum; method in brief: as §1

| Compound | IC50 [1] [µM] | Kd [2] [µM] | inhibition (Escherichia coli) | other results |
| --- | --- | --- | --- | --- |
| CCCCCCCCCCCCCCCCCC(=O)O [STEARIC ACID] | 5270 |  |  |  |
| CCCCCCCC/C=C\CCCCCCCC(=O)O [OLEIC ACID] | 410 | 160 | Active |  |
| CCCCC/C=C\C/C=C\C/C=C\C/C=C\CCCC(=O)O [ARACHIDONIC ACID] | 380 | 180 | Active |  |
| CCCCC/C=C\C/C=C\CCCCCCCC(=O)O [LINOLEIC ACID] | 410 |  |  |  |
| CCCCCCCCCCCCCCCC(=O)O [PALMITIC ACID] | 5800 |  |  |  |
| CCCCC/C=C\C/C=C\CCCCCCCC(=O)O |  |  | Active | Ratio (Vibrio cholerae [3]): 200; inhibition (Oryctolagus cuniculus [4]): Active; Activity (Vibrio cholerae [5]): inactive; Activity (Vibrio cholerae [6]): Active; Activity (Oryctolagus cuniculus [7]): Active; Activity (Vibrio cholerae [8]): Active; Activity (Oryctolagus cuniculus [9]): Dose-dependent effect |
| CCCCC/C=C\C/C=C\CCCCCCCC(=O)[O-].[Na+] [SODIUM LINOLATE] |  | 130 |  | Activity [10]: 0.76 mL/cm; Activity [11]: 1 mL |
